According to ChEMBL document CHEMBL1811770, “Synthesis and structural investigation of some pyrimido[5,4-c]quinolin-4(3H)-one derivatives with a long-chain arylpiperazine moiety as potent 5-HT(1A/2A) and 5-HT(7) receptor ligands” (Eur J Med Chem, 2011):

Assays:
[1] = target: 5-hydroxytryptamine receptor 7 (Homo sapiens, UniProt P34969); assay: Displacement of [3H]-5-CT from human 5-HT7b receptor expressed in HEK293 cells by radioligand binding assay; type: cell-based
How it was run: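 Membranes from HEK-293 cells stably expressing human 5-HT7b receptor, with [3H]-5-CT (93.0 Ci/mmol) as radioligand. Full competition used 7–9 concentrations of test compound, each run in triplicate. Ki was derived from the inhibition.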

[2] = target: 5-hydroxytryptamine receptor 2A (Rattus norvegicus) (UniProt P14842); assay: Displacement of [3H]ketanserin from 5HT2A receptor in rat cortex membrane at 10^-6 M by radioligand binding assay; type: cell membranes
How it was run: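 Single-point screen at 1 µM, reported as % inhibition of [3H]-ketanserin (88.0 Ci/mmol) binding. Non-specific binding was defined with 1 µM methysergide. Compounds inhibiting at least 85% went on to full competition.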

[3] = target: T1, 5-hydroxytryptamine receptor 1A (Rattus norvegicus) (UniProt P19327); assay: Displacement of [3H]8-OH-DPAT from 5HT1A receptor in rat hippocampal membrane at 10^-6 M by radioligand binding assay; type: cell membranes; conditions: Hippocampus
T1 sequence (whole entry): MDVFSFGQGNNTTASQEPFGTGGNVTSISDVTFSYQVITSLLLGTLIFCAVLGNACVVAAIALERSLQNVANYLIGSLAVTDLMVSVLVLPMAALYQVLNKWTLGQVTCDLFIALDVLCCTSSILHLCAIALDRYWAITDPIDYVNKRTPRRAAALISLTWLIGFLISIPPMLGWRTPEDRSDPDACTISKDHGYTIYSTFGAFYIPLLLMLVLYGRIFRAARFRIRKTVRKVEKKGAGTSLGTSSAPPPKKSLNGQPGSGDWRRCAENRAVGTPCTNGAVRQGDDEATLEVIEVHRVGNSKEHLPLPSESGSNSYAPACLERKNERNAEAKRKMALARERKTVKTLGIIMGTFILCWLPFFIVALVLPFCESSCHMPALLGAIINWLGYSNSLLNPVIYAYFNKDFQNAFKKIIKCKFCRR
How it was run: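 Single-point screen at 1 µM on rat hippocampal membranes, reported as % inhibition of [3H]-8-OH-DPAT (170 Ci/mmol) binding. Non-specific binding was defined with 10 µM 5-HT. Compounds inhibiting at least 85% went on to full competition.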

[4] = target: T2, 5-hydroxytryptamine receptor 1A (Rattus norvegicus, UniProt P19327); assay: Displacement of [3H]8-OH-DPAT from 5HT1A receptor in rat hippocampal membrane by radioligand binding assay; type: cell membranes, Hippocampus
T2 sequence (P19327 whole entry): T1 sequence (whole entry)
How it was run: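 Rat hippocampal membranes were incubated with [3H]-8-OH-DPAT (170 Ci/mmol), with 10 µM 5-HT for non-specific binding. Competition used 7–9 test concentrations, each in triplicate, to give Ki. Values are means of three experiments run in triplicate.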

Sequence of 5-hydroxytryptamine receptor 7 (P34969 whole entry): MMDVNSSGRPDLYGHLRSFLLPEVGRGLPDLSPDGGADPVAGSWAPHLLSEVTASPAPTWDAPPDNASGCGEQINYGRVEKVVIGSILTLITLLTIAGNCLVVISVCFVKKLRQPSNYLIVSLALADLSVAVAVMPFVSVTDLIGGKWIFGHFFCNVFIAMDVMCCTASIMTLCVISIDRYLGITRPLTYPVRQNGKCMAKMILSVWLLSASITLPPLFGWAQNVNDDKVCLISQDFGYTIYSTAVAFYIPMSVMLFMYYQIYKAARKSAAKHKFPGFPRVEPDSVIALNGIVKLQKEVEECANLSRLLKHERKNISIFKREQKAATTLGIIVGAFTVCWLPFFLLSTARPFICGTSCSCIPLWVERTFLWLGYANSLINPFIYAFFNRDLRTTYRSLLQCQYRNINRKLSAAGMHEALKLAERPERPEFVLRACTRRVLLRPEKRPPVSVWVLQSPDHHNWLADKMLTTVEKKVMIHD
Sequence of 5-hydroxytryptamine receptor 2A (Rattus norvegicus) (P14842 whole entry): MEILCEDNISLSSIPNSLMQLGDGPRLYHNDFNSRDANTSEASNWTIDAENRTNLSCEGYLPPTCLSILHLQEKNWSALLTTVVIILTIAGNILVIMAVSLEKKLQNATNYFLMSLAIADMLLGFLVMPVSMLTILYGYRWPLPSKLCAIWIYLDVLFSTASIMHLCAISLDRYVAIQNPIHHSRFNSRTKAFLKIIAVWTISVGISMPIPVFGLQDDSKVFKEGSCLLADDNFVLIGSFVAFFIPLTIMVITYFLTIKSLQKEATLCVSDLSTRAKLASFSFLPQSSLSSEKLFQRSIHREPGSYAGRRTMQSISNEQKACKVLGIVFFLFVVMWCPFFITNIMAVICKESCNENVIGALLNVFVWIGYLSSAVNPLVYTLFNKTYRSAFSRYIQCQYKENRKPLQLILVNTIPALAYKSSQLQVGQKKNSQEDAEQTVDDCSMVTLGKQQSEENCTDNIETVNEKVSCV

Structure (SMILES) | Ki [1] [nM] | inhibition [2] [%] | inhibition [3] [%] | Ki [4] [nM]
O=c1c2cnc3ccccc3c2ncn1CCCCN1CCN(c2ccc(Cl)cc2)CC1 | 328 | 79 | 54 | 
Cc1ccc2c(c1)ncc1c(=O)n(CCCCN3CCN(c4ccccc4F)CC3)cnc12 |  | 45 | 90 | 83
Cc1ccc2ncc3c(=O)n(CCCCN4CCN(c5cccc(Cl)c5)CC4)cnc3c2c1 |  | 57 | 91 | 67
Cc1ccccc1N1CCN(CCCn2cnc3c(cnc4ccccc43)c2=O)CC1 |  | 32 | 81 | 
O=c1c2cnc3ccccc3c2ncn1CCCN1CCN(c2ccccc2F)CC1 |  | 27 | 92 | 55
COc1ccc(N2CCN(CCn3cnc4c(cnc5ccc(C)cc54)c3=O)CC2)cc1 |  | 4 | 5 | 
COc1ccc(N2CCN(CCCCn3cnc4c(cnc5ccccc54)c3=O)CC2)cc1 | > 10000 | 48 | 11 | 
Cc1ccc2ncc3c(=O)n(CCCN4CCN(c5ccccc5)CC4)cnc3c2c1 |  | 28 | 86 | 128
Cc1ccc2ncc3c(=O)n(CCCN4CCN(c5ccc(F)cc5)CC4)cnc3c2c1 |  | 39 | 67 | 
Cc1ccc2ncc3c(=O)n(CCCCN4CCN(c5ccc(F)cc5)CC4)cnc3c2c1 |  | 56 | 72 | 
COc1ccccc1N1CCN(CCCCn2cnc3c(cnc4ccc(C)cc43)c2=O)CC1 |  | 48 | 99 | 8
O=c1c2cnc3ccccc3c2ncn1CCCN1CCN(c2ccccc2Cl)CC1 |  | 41 | 87 | 93
O=c1c2cnc3ccccc3c2ncn1CCCN1CCN(c2cccc(Cl)c2)CC1 |  | 63 | 91 | 80
O=c1c2cnc3ccccc3c2ncn1CCCN1CCN(c2ccc(Cl)cc2)CC1 |  | 67 | 42 | 
Cc1ccccc1N1CCN(CCn2cnc3c(cnc4ccccc43)c2=O)CC1 |  | 34 | 84 | 514
COc1ccc(N2CCN(CCn3cnc4c(cnc5cc(C)ccc54)c3=O)CC2)cc1 |  | 9 | 9 | 
O=c1c2cnc3ccccc3c2ncn1CCN1CCN(c2ccc(F)cc2)CC1 |  | 14 | 40 | 
Cc1ccc2c(c1)ncc1c(=O)n(CCCN3CCN(c4ccccc4)CC3)cnc12 |  | 44 | 86 | 125
O=c1c2cnc3ccccc3c2ncn1CCN1CCN(c2ccc(Cl)cc2)CC1 |  | 4 | 11 | 

Structure (SMILES) | Ki [1] [nM] | inhibition [2] [%] | inhibition [3] [%] | Ki [4] [nM]
Cc1ccc2ncc3c(=O)n(CCN4CCN(c5cccc(C(F)(F)F)c5)CC4)cnc3c2c1 |  | 8 | 82 | 
Cc1ccccc1N1CCN(CCCCn2cnc3c(cnc4ccccc43)c2=O)CC1 | 296 | 82 | 96 | 52
O=c1c2cnc3ccccc3c2ncn1CCCN1CCN(c2cccc(C(F)(F)F)c2)CC1 |  | 44 | 85 | 243
O=c1c2cnc3ccccc3c2ncn1CCN1CCN(c2ccccc2F)CC1 |  | 25 | 47 | 
Cc1ccc2ncc3c(=O)n(CCCCN4CCN(c5ccccc5F)CC4)cnc3c2c1 |  | 34 | 94 | 97
O=c1c2cnc3ccccc3c2ncn1CCCN1CCN(c2ccc(F)cc2)CC1 |  | 73 | 85 | 129
COc1cccc(N2CCN(CCn3cnc4c(cnc5ccccc54)c3=O)CC2)c1 |  | 11 | 82 | 
Cc1ccc2c(c1)ncc1c(=O)n(CCCCN3CCN(c4cccc(Cl)c4)CC3)cnc12 |  | 62 | 85 | 172
COc1ccc(N2CCN(CCCn3cnc4c(cnc5ccccc54)c3=O)CC2)cc1 |  | 23 | 0 | 
O=c1c2cnc3ccccc3c2ncn1CCCCN1CCN(c2cccc(Cl)c2)CC1 | 184 | 84 | 96 | 34
O=c1c2cnc3ccccc3c2ncn1CCCCN1CCN(c2ccccc2F)CC1 | 739 | 79 | 96 | 63
O=c1c2cnc3ccccc3c2ncn1CCN1CCN(c2ccccc2Cl)CC1 |  | 17 | 90 | 78
O=c1c2cnc3ccccc3c2ncn1CCCCN1CCN(c2cccc(C(F)(F)F)c2)CC1 | 418 | 61 | 89 | 127
O=c1c2cnc3ccccc3c2ncn1CCCCN1CCN(c2ccccc2)CC1 | 612 | 76 | 93 | 28
COc1ccccc1N1CCN(CCCCn2cnc3c(cnc4ccccc43)c2=O)CC1 | 276 | 64 | 97 | 6
COc1ccccc1N1CCN(CCCn2cnc3c(cnc4ccccc43)c2=O)CC1 |  | 8 | 97 | 20
COc1ccccc1N1CCN(CCCCn2cnc3c(cnc4cc(C)ccc43)c2=O)CC1 |  | 43 | 99 | 20
COc1cccc(N2CCN(CCCn3cnc4c(cnc5ccccc54)c3=O)CC2)c1 |  | 26 | 89 | 120
O=c1c2cnc3ccccc3c2ncn1CCN1CCN(c2cccc(Cl)c2)CC1 |  | 22 | 93 | 55

Structure (SMILES) | Ki [1] [nM] | inhibition [2] [%] | inhibition [3] [%] | Ki [4] [nM]
O=c1c2cnc3ccccc3c2ncn1CCN1CCN(c2cccc(C(F)(F)F)c2)CC1 |  | 36 | 89 | 160
O=c1c2cnc3ccccc3c2ncn1CCCCN1CCN(c2ccccc2Cl)CC1 | 153 | 72 | 92 | 17
COc1ccccc1N1CCN(CCn2cnc3c(cnc4cc(C)ccc43)c2=O)CC1 |  | 19 | 96 | 14
COc1ccccc1N1CCN(CCn2cnc3c(cnc4ccc(C)cc43)c2=O)CC1 |  | 11 | 88 | 82
Cc1ccc2c(c1)ncc1c(=O)n(CCCCN3CCN(c4ccc(F)cc4)CC3)cnc12 |  | 57 | 60 | 
Cc1ccc2c(c1)ncc1c(=O)n(CCN3CCN(c4cccc(C(F)(F)F)c4)CC3)cnc12 |  | 8 | 88 | 241
O=c1c2cnc3ccccc3c2ncn1CCN1CCN(c2ccccc2)CC1 |  | 26 | 66 | 
Cc1ccc2c(c1)ncc1c(=O)n(CCCN3CCN(c4ccc(F)cc4)CC3)cnc12 |  | 45 | 68 | 
COc1cccc(N2CCN(CCCCn3cnc4c(cnc5ccccc54)c3=O)CC2)c1 | 484 | 76 | 90 | 31
COc1ccccc1N1CCN(CCn2cnc3c(cnc4ccccc43)c2=O)CC1 |  | 36 | 93 | 42
COc1ccccc1N1CCN(CCCn2cnc3c(cnc4cc(C)ccc43)c2=O)CC1 |  | 18 | 92 | 31
COc1ccccc1N1CCN(CCCn2cnc3c(cnc4ccc(C)cc43)c2=O)CC1 |  | 5 | 93 | 26
Cc1ccc2c(c1)ncc1c(=O)n(CCCN3CCN(c4cccc(Cl)c4)CC3)cnc12 |  | 40 | 73 | 
O=c1c2cnc3ccccc3c2ncn1CCCCN1CCN(c2ccc(F)cc2)CC1 | 404 | 82 | 75 | 
Cc1ccc2ncc3c(=O)n(CCCN4CCN(c5cccc(Cl)c5)CC4)cnc3c2c1 |  | 44 | 77 | 
O=c1c2cnc3ccccc3c2ncn1CCN1CCN(c2ccc(-c3ncccn3)cc2)CC1 |  | 29 | 10 | 
COc1ccc(N2CCN(CCn3cnc4c(cnc5ccccc54)c3=O)CC2)cc1 |  | 28 | 6 | 
O=c1c2cnc3ccccc3c2ncn1CCCN1CCN(c2ccccc2)CC1 |  | 66 | 95 | 47
